Compounds with a hit are over-represented: about 3.4% of the library has one in this group of screens.
LANA-H2A inh – blocks KSHV LANA binding to histone H2A/H2B; Q9QR71; 320,000 tested, 0.6% active; cell-free LANA-H2A/H2B peptide, fluorescence polarization; inhibition, % (test concentration not listed); AID 2629; in the data active = inhibition mostly above about 10%, no sharp cut-off; inactive = mostly below about 6.7%
TAAR1 ag – agonists of human TAAR1 | CHO RD-HGA16 TAAR1, Fluo-8 calcium fluorescence; vehicle wells 0%, saturating PEA agonist 100% | Q96RJ0 | 360,000 tested, 0.99% active | activation, % at 3 µM | AID 624467;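 active = activation above the mean activation of all test compounds in the run plus 3 SD, cut at about 38% in these data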
Target sequence (Q96RJ0 whole entry, looked up): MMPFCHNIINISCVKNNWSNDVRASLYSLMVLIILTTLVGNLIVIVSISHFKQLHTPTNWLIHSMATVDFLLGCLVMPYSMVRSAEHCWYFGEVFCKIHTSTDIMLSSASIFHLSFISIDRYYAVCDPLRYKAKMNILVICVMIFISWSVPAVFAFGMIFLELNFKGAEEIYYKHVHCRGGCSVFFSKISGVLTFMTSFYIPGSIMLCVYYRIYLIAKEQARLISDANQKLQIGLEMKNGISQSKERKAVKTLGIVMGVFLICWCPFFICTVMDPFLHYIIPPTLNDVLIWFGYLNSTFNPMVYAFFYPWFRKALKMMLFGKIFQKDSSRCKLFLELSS
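Signal – calcium-sensitive Fluo-8 signal, excitation 470-495, emission 515-575 nm · System – RD-HGA16 (CHO) cells co-expressing Gα16 and hTAAR1 · Incubation – 17-24 h seeding, 75 min 37 °C dye, 30 min RT · Compound dosing – 3 µM single concentration · Repeats – no replicates (n 1)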
GPR7 antagonist – antagonists of human GPR7 (neuropeptides B/W receptor 1); P48145; GPR7-expressing cells, fluorescence antagonist assay; inhibition, % at 4.4 µM; 290,000 tested, 1.1% active; AID 1861; in the data active = inhibition above about 16%, passing the limit was not always enough;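 also: cells stimulated with the agonist NPW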
Target sequence (P48145 whole entry, looked up): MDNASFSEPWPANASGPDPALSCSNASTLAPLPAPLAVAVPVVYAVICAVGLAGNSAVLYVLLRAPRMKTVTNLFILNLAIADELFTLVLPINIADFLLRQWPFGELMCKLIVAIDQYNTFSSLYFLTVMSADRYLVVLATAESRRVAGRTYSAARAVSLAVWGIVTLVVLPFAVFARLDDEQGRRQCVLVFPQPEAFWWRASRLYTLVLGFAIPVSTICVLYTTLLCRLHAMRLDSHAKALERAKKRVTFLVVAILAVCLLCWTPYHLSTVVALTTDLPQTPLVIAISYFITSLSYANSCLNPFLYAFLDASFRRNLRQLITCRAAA
TRPN1 ag – zebrafish TRPN1 (NompC) channel agonism. HEK293 zebrafish TRPN1-YFP, Fluo-8 calcium fluorescence; 100% = response to 87 µM carbachol. 220,000 tested, 0.18% active. activation, % at 3 µM;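 active = activation above its plate's cutoff, the mean activation of test wells on that plate plus 3 SD, cut at about 19% in these data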
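Material: zebrafish TRPN1-YFP in HEK293 cells. Doses: one dose of 3 µM, 0.3% DMSO. Incubation: dye 1 h 37 °C plus 30 min RT. Measured by: intracellular calcium fluorescence with Fluo-8.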
TAAR1 antagonist – antagonists of human TAAR1; CHO RD-HGA16 TAAR1, Fluo-8 calcium fluorescence, antagonist; inhibition, % at 3 µM; 360,000 tested, 1.5% active; AID 624466;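 active = inhibition above a per-plate cutoff, the mean inhibition of test compounds on that plate plus 3 SD, cut at about 49% in these data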
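Assay system: RD-HGA16 CHO cells with stable hTAAR1 and Gα16 / Reagent: EC80 β-phenethylamine stimulus / Doses: 3 µM, single point / Timing: dye loading 75 min at 37 °C, then 30 min room temperature / Measured by: Fluo-8 intracellular calcium dye fluorescence, real-time kinetic reads / Controls: vehicle wells and EC80 agonist wells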
TRPML3 ag – human mucolipin-3 channel agonism | AID 1448 | HEK293 TRPML3-YFP, Fluo-8 calcium fluorescence; 100% = the carbachol control signal | activation, % at 3 µM | Q8TDD5 | 220,000 tested, 0.29% active;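 active = activation above its plate's cutoff, the mean activation of the plate's test wells plus 3 SD, cut at about 12% in these data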
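Material: HEK293 cells stably carrying human TRPML3-YFP; compound dosing: single dose, 3 µM final nominal compound, 0.3% DMSO final; incubation: 1-h 37 °C dye load, 5-s basal, 120-s post-compound reads; technique: Fluo-8 intracellular calcium fluorescence, excitation 470-495 nm, emission 515-575 nm; read-out basis: percent activation from peak-to-basal fluorescence ratio, scaled between DMSO and carbachol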
A number is an active result; – = inactive; · = no result shown; ! = repeats disagree.

SMILES	LANA-H2A inh	TAAR1 ag	GPR7 antagonist	TRPN1 ag	TAAR1 antagonist	TRPML3 ag
Cc1ccc(CN2CC=CS2(=O)=O)cc1	·	–	·	·	–	·
O=c1c2c(c(-c3ccccc3)nn1Cc1ccccc1)CCCC2	–	–	–	·	–	·
Cc1ccc(S(=O)(=O)NCC2CCC(C(=O)NCc3ccc4c(c3)OCO4)CC2)cc1 (stereo not given)	–	–	–	–	–	–
O=C(CCc1nc2ccccc2c(=O)[nH]1)Nc1nnc(SCc2ccc(F)cc2)s1	–	–	·	·	–	·
CN1OC[C@@H]2CN(C(=S)Nc3cc(C(F)(F)F)cc(C(F)(F)F)c3)[C@H](c3ccccc3Br)C[C@@H]21	·	–	·	·	–	·
CCOc1ccccc1CN1CCNC(=O)C1CC(=O)NCCCn1cccn1 (stereo not given)	–	–	–	·	–	·
O=C(COC(=O)/C=C/c1cccc(Cl)c1)NCCC1=CCCCC1	–	39	–	–	–	–
CCC(=O)N1c2ccc(S(=O)(=O)NCCc3ccc(C)cc3)cc2CC1C (stereo not given)	14	–	–	·	–	·
COc1cc(/C=C2\SC(=Nc3ccccc3)NC2=O)cc(Cl)c1O	–	75	–	·	62	·
Cc1nc(N2CCN(c3ccccc3)CC2)nc2c1C(=O)CCC2	–	–	–	–	56.7	–
CCCc1c(C(=O)OCC)[nH]c2c1C(=O)CCC2	36.1	–	–	–	–	–
Nc1ccc(F)c(CN2CCN(c3ncc(Cc4ccccc4)cn3)CC2)c1	·	–	·	·	–	·
O=C1Nc2ccccc2N=C(c2ccc3c(c2)OCO3)C1N(CCc1ccccc1)C(=O)CSc1ncccn1 (stereo not given)	·	41	·	·	–	·
COc1ccc(NC(=O)COC(=O)C23CC4CC(CC(Cl)(C4)C2)C3)c(OC)c1	171.4	–	–	–	–	–
CN(C)S(=O)(=O)c1ccc(N2CCCC2)c(C(=O)N2CCC(C(N)=O)CC2)c1	–	–	·	·	–	·
Cc1cc(Nc2ccc(Cl)c(C(F)(F)F)c2)cc(=O)n1-c1ccc(Cl)c(C(F)(F)F)c1	·	–	·	·	–	·
CS(=O)(=O)Nc1ccc(-c2cc(/C=C3\SC(N)=NC3=O)c[nH]c2=O)cc1	–	–	–	·	–	·
O=C(Cc1ccccc1)NCc1ccc(-n2cccc2)cc1	–	37.9	–	–	–	–
COC(=O)[C@]12CCCCC=C1N(CCc1ccc(OC)c(OC)c1)C(=O)[C@H](CC(=O)NCCCCc1ccccc1)C2	·	–	·	·	–	·
N#CC(C#N)=C1C=CC=CN1/C(=C\c1ccco1)C(=O)c1ccc(Br)cc1	–	–	–	–	–	–
Cc1cccc(Cn2cnc3c(nnn3Cc3ccccc3F)c2=O)c1	–	–	–	–	60	–
Cc1ccc(S(=O)(=O)NCC2CCN(C(=O)C(=O)c3cccs3)CC2)cc1	·	–	·	·	–	·
COc1ccc(S(=O)(=O)Nc2ccc3c(c2)C(=O)N([C@H](C)CO)C[C@H](C)[C@@H](CN(C)C(=O)Nc2ccc(C(F)(F)F)cc2)OCCCC[C@H](C)O3)cc1	·	–	·	·	–	·
c1ccc(COc2ccc(-c3sc(Nc4ccccc4)n[n+]3-c3ccccc3)cc2)cc1	–	·	–	·	·	·
O=c1c2ccccc2sn1-c1cc(S(=O)(=O)N2CCOCC2)ccc1N1CCOCC1	–	87	–	–	–	–
SMILES	LANA-H2A inh	TAAR1 ag	GPR7 antagonist	TRPN1 ag	TAAR1 antagonist	TRPML3 ag
Nc1ccc(CC(N)c2csc(Nc3cc(Oc4ccccc4)ncn3)n2)cc1 (stereo not given)	·	–	·	·	–	·
O=C1/C(=C\c2ccc(O)c(O)c2)SC(=S)N1Cc1ccccc1	–	38	–	·	–	·
CC1C=CCC2C(=O)N(c3ccc(OC(=O)c4cccs4)cc3)C(=O)C12 (stereo not given)	–	–	–	–	–	–
COc1cc(C(=O)Nc2ccc3nc(N4CCOCC4)sc3c2)cc(OC)c1OC	37.4	–	·	·	–	·
O=C(N/N=C/c1ccncc1)c1cccc(NC(=O)c2ccc(Cl)cc2)c1	–	–	–	–	–	–
CNC12CCc3cc(OC)c(OC)c(c31)-c1cc3c(cc1C2)OCO3 (stereo not given)	·	–	·	·	–	·
OCCNc1nc(-c2cccnc2)nc2ccccc12	–	–	–	–	–	–
COCCNc1ncnc2c1cnn2-c1ccc(Cl)cc1	20	–	20	–	–	–
COc1cc(/C=C/C(=O)OCC(=O)c2ccc(OC(F)F)cc2)ccc1O	–	–	·	·	61	·
O=C(Cn1cc([N+](=O)[O-])nc1[N+](=O)[O-])N1CCN(c2ccccc2)CC1	–	–	–	–	–	–
Cc1c(C=O)c(=O)n(-c2ccccc2)n1-c1ccccc1	–	–	20.3	–	–	–
COc1cccc(CN(CCC(C)C)S(=O)(=O)c2cc(Br)ccc2Br)c1	·	–	·	·	–	·
CCCCNC(=O)c1ccc(SCC(=O)N(CC)CC)c([N+](=O)[O-])c1	78.9	–	–	–	–	–
Cc1nc(N2CCN(S(=O)(=O)c3cccs3)CC2)c2c(-c3ccccc3)c(C)sc2n1	·	–	·	·	–	·
CC(C)CC1Nc2ncnc(N3CCN(c4ccccc4)CC3)c2N(Cc2ccccc2)C1=O (stereo not given)	–	–	·	·	–	·
COC(=O)CC1C(=O)NCCN1C(=O)CSc1nc2ccccc2o1 (stereo not given)	–	–	22	–	–	–
Cn1c(SCc2c(F)cccc2Cl)nc2c(c1=O)SCC2	–	–	20.0	–	–	–
CN(C)CCNc1nc2sc3c(c2c(=O)n1-c1ccccc1)CCCCC3	–	–	–	–	–	–
Oc1ccc(Cl)cc1CNCc1ccc(Cl)nc1	–	40	·	·	–	·
O=C1C=C(C#Cc2ccccc2)C[C@@H](c2ccc(F)cc2)C1	·	–	·	·	–	·
CC1(C(=O)Nc2cnc3ccccc3c2)CCN1Cc1cc2ccccc2o1 (stereo not given)	·	–	·	·	49	·
COc1ccccc1NS(=O)(=O)c1cccc(NC(=O)CCNC(=O)c2ccccc2OC)c1	–	–	·	·	57	·
CN(CC(=O)Nc1cccc(F)c1)C(=O)/C=C/c1cn(Cc2ccccc2)nc1-c1cccnc1	–	–	·	·	–	·
Clc1cccc(-c2nnc(SCc3nc4ccccc4[nH]3)n2Cc2ccco2)c1	–	–	–	–	–	–
CCCCCCCSc1ncnc2[nH]ncc12	·	–	·	·	–	·
SMILES	LANA-H2A inh	TAAR1 ag	GPR7 antagonist	TRPN1 ag	TAAR1 antagonist	TRPML3 ag
CC(C)c1[nH]nc2c1C(c1cccc(C(F)(F)F)c1)NC2=O (stereo not given)	·	–	·	·	–	·
COc1ccc(OCC(=O)N2c3ccc(C)cc3C3CN(C)CCC32)cc1 (stereo not given)	24.8	–	–	–	–	–
CN1CCN(c2nc(-c3ccncc3)nc3ccccc23)CC1	–	–	–	–	–	–
C=CCN1C(=O)[C@]2(OCCC=C[C@H]2C)c2cc(OC)ccc21	·	–	·	·	–	·
COc1ccc(C(O)c2ncc(-c3ccc4ccccc4c3)[nH]2)cc1 (stereo not given)	·	–	·	·	–	·
Cc1ccc(-n2nnc3c(=O)n(Cc4cccc(C)c4)cnc32)cc1	–	–	–	–	–	–

High-throughput results from PubChem BioAssay.
